Measurements as given in the M2OR odorant receptor database.
Residue numbers refer to the chain shown, from its start.

Columns and labels:
Settings in all cases: stereoisomer not certain
OR9A4 (Homo sapiens) = target: T1, OR9A4 (Homo sapiens) (UniProt Q8NGU2)
T1 sequence (whole entry): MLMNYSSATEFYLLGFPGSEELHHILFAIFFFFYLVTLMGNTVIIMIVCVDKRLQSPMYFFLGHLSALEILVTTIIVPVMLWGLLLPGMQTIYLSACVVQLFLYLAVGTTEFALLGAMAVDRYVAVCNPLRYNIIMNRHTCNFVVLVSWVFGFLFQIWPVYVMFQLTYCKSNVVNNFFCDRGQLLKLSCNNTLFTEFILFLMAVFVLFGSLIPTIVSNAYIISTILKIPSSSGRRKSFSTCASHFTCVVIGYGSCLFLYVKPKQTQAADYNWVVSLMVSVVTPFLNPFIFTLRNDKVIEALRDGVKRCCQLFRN
Summary of the method: (§1)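 Transient luciferase assays in mammalian cell lines were common, though methods varied by source. The values come from published papers and their supplementary material, with extra details from the original authors when needed. Responsive refers to a measured signal the original authors judged statistically different from baseline, and non-responsive (inactive) to the remainder.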

OR9G1 (Homo sapiens) = target: T2, OR9G1 (Homo sapiens) (UniProt Q8NH87)
T2 sequence (whole entry): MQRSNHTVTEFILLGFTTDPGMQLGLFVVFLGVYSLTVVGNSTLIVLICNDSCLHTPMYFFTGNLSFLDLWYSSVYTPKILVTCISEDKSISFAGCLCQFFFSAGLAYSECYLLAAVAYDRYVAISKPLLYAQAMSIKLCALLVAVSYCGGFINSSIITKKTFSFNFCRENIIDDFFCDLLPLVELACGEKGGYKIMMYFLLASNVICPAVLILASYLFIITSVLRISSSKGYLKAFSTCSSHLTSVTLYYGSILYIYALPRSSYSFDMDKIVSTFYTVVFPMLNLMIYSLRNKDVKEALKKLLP
Summary of the method: as §1

OR9G4 (Homo sapiens) = target: T3, OR9G4 (Homo sapiens) (UniProt Q8NGQ1)
T3 sequence (whole entry): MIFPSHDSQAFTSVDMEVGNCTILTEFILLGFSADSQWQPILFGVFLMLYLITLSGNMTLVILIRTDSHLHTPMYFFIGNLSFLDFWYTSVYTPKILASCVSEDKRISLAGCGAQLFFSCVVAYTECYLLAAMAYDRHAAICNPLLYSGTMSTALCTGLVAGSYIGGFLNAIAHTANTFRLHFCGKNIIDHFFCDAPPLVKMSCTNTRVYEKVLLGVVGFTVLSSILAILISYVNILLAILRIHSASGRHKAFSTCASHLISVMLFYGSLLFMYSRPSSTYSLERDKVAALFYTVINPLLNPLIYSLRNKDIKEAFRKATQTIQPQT
Summary of the method: as §1

OR9G4 H6Y N206D V222A = test system: T4, OR9G4 H6Y N206D V222A
T4 sequence (whole entry): T3 sequence (whole entry) with H6Y, N206D, V222A
Summary of the method: as §1

OR9G4 N206D V222A = test system: T5, OR9G4 N206D V222A
T5 sequence (whole entry): T3 sequence (whole entry) with N206D, V222A
Summary of the method: as §1

OR9G9 = test system: T6, OR9G9
T6 sequence (whole entry): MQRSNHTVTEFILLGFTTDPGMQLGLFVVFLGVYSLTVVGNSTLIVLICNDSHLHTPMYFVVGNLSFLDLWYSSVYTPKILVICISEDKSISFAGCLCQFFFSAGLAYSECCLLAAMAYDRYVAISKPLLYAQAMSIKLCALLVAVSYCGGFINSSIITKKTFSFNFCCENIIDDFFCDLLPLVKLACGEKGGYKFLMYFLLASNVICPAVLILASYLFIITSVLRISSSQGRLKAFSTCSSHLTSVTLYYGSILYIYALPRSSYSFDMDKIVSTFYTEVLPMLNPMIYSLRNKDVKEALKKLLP
Summary of the method: as §1

OR9I1 (Homo sapiens) = target: T7, OR9I1 (Homo sapiens) (UniProt Q8NGQ6)
T7 sequence (whole entry): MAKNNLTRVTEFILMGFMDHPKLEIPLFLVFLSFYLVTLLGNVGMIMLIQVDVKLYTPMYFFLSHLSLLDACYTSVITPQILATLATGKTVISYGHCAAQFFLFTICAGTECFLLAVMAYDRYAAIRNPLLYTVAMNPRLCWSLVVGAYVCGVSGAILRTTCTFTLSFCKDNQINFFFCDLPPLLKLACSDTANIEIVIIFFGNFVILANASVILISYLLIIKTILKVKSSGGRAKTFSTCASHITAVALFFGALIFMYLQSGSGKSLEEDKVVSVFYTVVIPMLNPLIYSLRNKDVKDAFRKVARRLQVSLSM
Summary of the method: as §1

OR9K2 (Homo sapiens) = target: T8, OR9K2 (Homo sapiens) (UniProt Q8NGE7)
T8 sequence (whole entry): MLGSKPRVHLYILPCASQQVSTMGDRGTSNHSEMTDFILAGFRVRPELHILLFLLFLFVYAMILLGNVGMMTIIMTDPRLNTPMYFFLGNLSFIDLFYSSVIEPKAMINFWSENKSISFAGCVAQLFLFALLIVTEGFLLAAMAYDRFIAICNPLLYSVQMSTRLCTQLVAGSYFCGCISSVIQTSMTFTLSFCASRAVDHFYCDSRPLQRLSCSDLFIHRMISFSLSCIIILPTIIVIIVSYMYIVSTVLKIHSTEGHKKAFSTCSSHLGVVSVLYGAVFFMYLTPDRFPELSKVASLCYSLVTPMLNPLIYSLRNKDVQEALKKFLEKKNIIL
Summary of the method: as §1

OR9K2 R207H = test system: T9, OR9K2 R207H
T9 sequence (whole entry): T8 sequence (whole entry) with R207H
Summary of the method: as §1

OR9Q1 (Homo sapiens) = target: T10, OR9Q1 (Homo sapiens) (UniProt Q8NGQ5)
T10 sequence (whole entry): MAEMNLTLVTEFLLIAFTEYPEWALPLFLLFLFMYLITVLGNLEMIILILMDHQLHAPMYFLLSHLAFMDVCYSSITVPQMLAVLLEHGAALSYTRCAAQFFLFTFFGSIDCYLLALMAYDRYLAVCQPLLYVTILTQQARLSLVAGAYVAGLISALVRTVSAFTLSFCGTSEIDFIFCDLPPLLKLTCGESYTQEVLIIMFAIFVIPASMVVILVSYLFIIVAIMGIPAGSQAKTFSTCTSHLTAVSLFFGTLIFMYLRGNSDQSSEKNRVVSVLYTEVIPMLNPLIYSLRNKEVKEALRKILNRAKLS
Summary of the method: as §1

OR9Q1 A83T = test system: T11, OR9Q1 A83T
T11 sequence (whole entry): T10 sequence (whole entry) with A83T
Summary of the method: as §1

OR9Q2 (Homo sapiens) = target: T12, OR9Q2 (Homo sapiens) (UniProt Q8NGE9)
T12 sequence (whole entry): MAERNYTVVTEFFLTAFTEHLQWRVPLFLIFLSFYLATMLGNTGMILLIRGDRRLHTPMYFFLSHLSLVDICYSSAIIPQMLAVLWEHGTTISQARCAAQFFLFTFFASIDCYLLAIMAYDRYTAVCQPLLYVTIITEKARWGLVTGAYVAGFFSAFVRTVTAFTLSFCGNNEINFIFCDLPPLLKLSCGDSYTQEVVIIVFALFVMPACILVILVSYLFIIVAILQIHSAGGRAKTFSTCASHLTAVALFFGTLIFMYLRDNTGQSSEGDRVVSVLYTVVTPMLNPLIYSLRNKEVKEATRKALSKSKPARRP
Summary of the method: as §1

OR9Q2 C179R = test system: T13, OR9Q2 C179R
T13 sequence (whole entry): T12 sequence (whole entry) with C179R
Summary of the method: as §1

Or10j5 (Mus musculus) = target: T14, Or10j5 (Mus musculus) (UniProt Q62007)
T14 sequence (whole entry): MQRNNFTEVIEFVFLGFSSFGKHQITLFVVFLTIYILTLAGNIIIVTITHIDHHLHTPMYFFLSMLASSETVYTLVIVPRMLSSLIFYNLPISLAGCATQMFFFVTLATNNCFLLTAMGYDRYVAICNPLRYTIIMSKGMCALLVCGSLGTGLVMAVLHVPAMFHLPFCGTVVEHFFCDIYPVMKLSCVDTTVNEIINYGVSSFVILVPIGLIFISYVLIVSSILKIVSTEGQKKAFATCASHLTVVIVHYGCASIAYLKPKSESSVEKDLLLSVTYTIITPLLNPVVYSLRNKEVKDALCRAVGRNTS
Summary of the method: as §1

Or1m1 (Mus musculus) = target: T15, Or1m1 (Mus musculus) (UniProt Q8VFM9)
T15 sequence (whole entry): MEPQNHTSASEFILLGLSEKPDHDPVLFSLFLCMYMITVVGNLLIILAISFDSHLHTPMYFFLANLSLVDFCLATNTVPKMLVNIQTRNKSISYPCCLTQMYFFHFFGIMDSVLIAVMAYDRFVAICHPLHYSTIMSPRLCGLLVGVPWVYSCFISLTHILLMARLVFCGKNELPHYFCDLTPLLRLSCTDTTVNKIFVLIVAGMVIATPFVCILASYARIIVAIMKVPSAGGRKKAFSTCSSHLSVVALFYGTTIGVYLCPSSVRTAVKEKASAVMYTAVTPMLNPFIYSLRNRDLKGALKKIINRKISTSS
Summary of the method: as §1

Or2c1 (Mus musculus) = target: T16, Or2c1 (Mus musculus) (UniProt P23275)
T16 sequence (whole entry): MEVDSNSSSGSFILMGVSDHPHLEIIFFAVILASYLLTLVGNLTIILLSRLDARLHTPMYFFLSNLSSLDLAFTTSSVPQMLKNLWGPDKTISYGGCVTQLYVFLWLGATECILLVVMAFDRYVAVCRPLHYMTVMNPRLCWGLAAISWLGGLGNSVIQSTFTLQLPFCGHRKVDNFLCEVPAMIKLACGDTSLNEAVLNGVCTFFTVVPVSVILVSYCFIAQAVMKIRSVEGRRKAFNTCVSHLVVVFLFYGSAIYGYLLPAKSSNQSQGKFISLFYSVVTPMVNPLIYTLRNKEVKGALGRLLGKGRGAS
Summary of the method: as §1

Or5ar1 (Mus musculus) = target: T17, Or5ar1 (Mus musculus) (UniProt Q8VGS3)
T17 sequence (whole entry): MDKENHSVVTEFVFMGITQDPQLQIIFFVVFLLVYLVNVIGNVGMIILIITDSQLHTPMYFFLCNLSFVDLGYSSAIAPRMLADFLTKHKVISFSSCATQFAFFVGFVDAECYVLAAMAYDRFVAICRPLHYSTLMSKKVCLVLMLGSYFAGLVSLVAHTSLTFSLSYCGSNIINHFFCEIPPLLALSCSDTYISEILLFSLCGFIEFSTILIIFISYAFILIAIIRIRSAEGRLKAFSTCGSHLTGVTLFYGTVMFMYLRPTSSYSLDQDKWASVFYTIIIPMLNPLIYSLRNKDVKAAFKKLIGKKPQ
Summary of the method: as §1

Or5k16 (Mus musculus) = target: T18, Or5k16 (Mus musculus) (UniProt Q7TS48)
T18 sequence (whole entry): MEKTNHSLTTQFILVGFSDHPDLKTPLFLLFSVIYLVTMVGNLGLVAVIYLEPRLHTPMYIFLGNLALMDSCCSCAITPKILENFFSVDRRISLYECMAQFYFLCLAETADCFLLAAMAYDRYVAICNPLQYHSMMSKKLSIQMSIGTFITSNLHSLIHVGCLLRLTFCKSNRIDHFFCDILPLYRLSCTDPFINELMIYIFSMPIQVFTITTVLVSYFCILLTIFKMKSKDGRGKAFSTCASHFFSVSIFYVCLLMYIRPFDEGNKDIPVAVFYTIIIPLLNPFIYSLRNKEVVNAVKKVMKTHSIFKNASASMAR
Summary of the method: as §1

OR9G9 (Homo sapiens) = target: T19, OR9G9 (Homo sapiens) (UniProt P0C7N8)
T19 sequence (whole entry): T6 sequence (whole entry) with G193C
Summary of the method: as §1

Measured: odorant receptor agonist call;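 note: active if original authors judged signal statistically different from baseline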

CCCC(S)CCOC(C)=O (stereo not drawn)
inactive: OR9A4 (Homo sapiens) | OR9G1 (Homo sapiens) | OR9G4 (Homo sapiens) | OR9G4 H6Y N206D V222A | OR9G4 N206D V222A | OR9G9 | OR9I1 (Homo sapiens) | OR9K2 (Homo sapiens) | OR9K2 R207H | OR9Q1 (Homo sapiens) | OR9Q1 A83T | OR9Q2 (Homo sapiens) | OR9Q2 C179R

CC(C)=CCCC(C)=CCO
inactive: Or10j5 (Mus musculus) | Or1m1 (Mus musculus) | Or2c1 (Mus musculus) | Or5ar1 (Mus musculus)

CC1=NC(C)C(C)S1 (stereo not drawn)
inactive: OR9A4 (Homo sapiens) | OR9G1 (Homo sapiens) | OR9G4 (Homo sapiens) | OR9G4 H6Y N206D V222A | OR9G4 N206D V222A | OR9G9 | OR9I1 (Homo sapiens) | OR9K2 (Homo sapiens) | OR9K2 R207H | OR9Q1 (Homo sapiens) | OR9Q1 A83T | OR9Q2 (Homo sapiens) | OR9Q2 C179R
active: Or5k16 (Mus musculus)

O=C(O)CCCBr
inactive: Or10j5 (Mus musculus)

O=C([O-])CCCCC(=O)[O-].[H+].[H+]
inactive: Or10j5 (Mus musculus)

CCCCCC(=O)C(C)C(C)=O (stereo not drawn)
inactive: OR9A4 (Homo sapiens) | OR9G1 (Homo sapiens) | OR9G4 (Homo sapiens) | OR9G9 (Homo sapiens) | OR9I1 (Homo sapiens) | OR9K2 (Homo sapiens) | OR9Q1 (Homo sapiens) | OR9Q2 (Homo sapiens)

CCCCCCCCCO
inactive: Or10j5 (Mus musculus) | Or1m1 (Mus musculus) | Or2c1 (Mus musculus) | Or5ar1 (Mus musculus)

CC1=C(O)C(=O)OC1C (stereo not drawn)
inactive: OR9A4 (Homo sapiens) | OR9G1 (Homo sapiens) | OR9G4 (Homo sapiens) | OR9G4 H6Y N206D V222A | OR9G4 N206D V222A | OR9G9 | OR9I1 (Homo sapiens) | OR9K2 (Homo sapiens) | OR9K2 R207H | OR9Q1 (Homo sapiens) | OR9Q1 A83T | OR9Q2 (Homo sapiens) | OR9Q2 C179R
